# Reference: ChEMBL document CHEMBL2062460, “Disubstituted thiourea derivatives and their activity on CNS: synthesis and biological evaluation” (Eur J Med Chem, 2012)
# The source made the active and inactive calls. No cut-off for these calls is given here.
# Columns and labels:
# [1] = tested on: Human immunodeficiency virus 1; experiment: Antiviral activity against HIV1 infected in human MT4 cells assessed as virus-induced cytopathogenicity after 4 days by MTT assay; assay type: functional, organism-based; details: Human immunodeficiency virus 1, MT4, 96 h
# [2] = tested on: Staphylococcus aureus; experiment: Antibacterial activity against methicillin-susceptible Staphylococcus aureus clinical isolate 256/08 after 18 hrs by twofold serial agar dilution technique; assay type: functional; details: clinical isolate 256/08, 18 h
# In short: (§1)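 Clinical isolates came from patients in Warsaw Medical University Hospitals and were classed as methicillin-susceptible or -resistant. MIC was determined by twofold serial agar dilution on Mueller–Hinton II agar (CLSI), 3.125–400 µg/mL in agar, with compounds in methanol or DMSO. Inoculum was 10^4 CFU/mL and plates were read after 18 h at 35 °C.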
# [3] = tested on: Candida albicans; experiment: Antifungal activity against Candida albicans ATCC 90028 at 400 ug/disc after 18 hrs by disc diffusion method; assay type: functional, organism-based
# In short: (§2)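 Yeasts tested by disc diffusion (CLSI) on RPMI agar with 2% glucose; 9 mm paper discs bearing 400 µg compound from methanol or DMSO solution; inhibition zone diameter read after 18 h at 35 °C.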
# [4] = tested on: Staphylococcus aureus; experiment: Antibacterial activity against methicillin-susceptible Staphylococcus aureus clinical isolate 367/09 after 18 hrs by twofold serial agar dilution technique; assay type: functional; details: clinical isolate 367/09, 18 h; in short: as §1
# [5] = tested on: Staphylococcus epidermidis; experiment: Antibacterial activity against methicillin-resistant Staphylococcus epidermidis clinical isolate 315/08 after 18 hrs by twofold serial agar dilution technique; assay type: functional; details: clinical isolate 315/08, 18 h; in short: as §1
# [6] = tested on: Staphylococcus aureus; experiment: Antibacterial activity against methicillin-resistant Staphylococcus aureus clinical isolate 306/08 after 18 hrs by twofold serial agar dilution technique; assay type: functional; details: clinical isolate 306/08, 18 h; in short: as §1
# [7] = tested on: Candida parapsilosis; experiment: Antifungal activity against Candida parapsilosis ATCC 22019 at 400 ug/disc after 18 hrs by disc diffusion method; assay type: functional, organism-based; in short: as §2
# [8] = tested on: Micrococcus luteus; experiment: Antibacterial activity against Micrococcus luteus ATCC 9341 after 18 hrs by twofold serial agar dilution technique; assay type: functional; details: ATCC 9341, 18 h
# [9] = tested on: Staphylococcus aureus; experiment: Antibacterial activity against methicillin-resistant Staphylococcus aureus clinical isolate 357/09 after 18 hrs by twofold serial agar dilution technique; assay type: functional; details: clinical isolate 357/09, 18 h; in short: as §1
# [10] = tested on: Micrococcus luteus; experiment: Antibacterial activity against Micrococcus luteus ATCC 10240 at 400 ug/disc after 18 hrs by disc diffusion method; assay type: functional; details: ATCC 10240, 18 h, read-out: DIZ
# In short: (§3)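 Disc diffusion per CLSI on Mueller–Hinton II agar; 9 mm paper discs loaded from methanol or DMSO solutions to 400 µg per disc, dried; growth inhibition zone diameter read after 18 h at 35 °C.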
# [11] = tested on: Enterococcus hirae; experiment: Antibacterial activity against Enterococcus hirae ATCC 10541 after 18 hrs by twofold serial agar dilution technique; assay type: functional; details: ATCC 10541, 18 h
# [12] = tested on: Staphylococcus aureus; experiment: Antibacterial activity against methicillin-susceptible Staphylococcus aureus clinical isolate 369/09 after 18 hrs by twofold serial agar dilution technique; assay type: functional; details: clinical isolate 369/09, 18 h; in short: as §1
# [13] = tested on: Staphylococcus aureus; experiment: Antibacterial activity against methicillin-resistant Staphylococcus aureus clinical isolate 277/08 after 18 hrs by twofold serial agar dilution technique; assay type: functional; details: clinical isolate 277/08, 18 h; in short: as §1
# [14] = tested on: Staphylococcus epidermidis; experiment: Antibacterial activity against methicillin-resistant Staphylococcus epidermidis clinical isolate 377/09 after 18 hrs by twofold serial agar dilution technique; assay type: functional; details: clinical isolate 377/09, 18 h; in short: as §1
# [15] = tested on: Enterococcus hirae; experiment: Antibacterial activity against Enterococcus hirae ATCC 10541 at 400 ug/disc after 18 hrs by disc diffusion method; assay type: functional; details: for zone of inhibition at 400 µg/disc: ATCC 10541, 18 h, read-out: DIZ; in short: as §3
# [16] = tested on: Pseudomonas aeruginosa; experiment: Antibacterial activity against Pseudomonas aeruginosa ATCC 15442 at 400 ug/disc after 18 hrs by disc diffusion method; assay type: functional, organism-based; in short: as §3
# [17] = tested on: Staphylococcus aureus; experiment: Antibacterial activity against methicillin-resistant Staphylococcus aureus clinical isolate 275/08 after 18 hrs by twofold serial agar dilution technique; assay type: functional; details: clinical isolate 275/08, 18 h; in short: as §1
# [18] = tested on: Staphylococcus aureus; experiment: Antibacterial activity against methicillin-resistant Staphylococcus aureus clinical isolate 376/09 after 18 hrs by twofold serial agar dilution technique; assay type: functional; details: clinical isolate 376/09, 18 h; in short: as §1
# [19] = tested on: Staphylococcus epidermidis; experiment: Antibacterial activity against methicillin-resistant Staphylococcus epidermidis clinical isolate 340/09 after 18 hrs by twofold serial agar dilution technique; assay type: functional; details: clinical isolate 340/09, 18 h; in short: as §1
# [20] = tested on: Staphylococcus aureus; experiment: Antibacterial activity against methicillin-resistant Staphylococcus aureus clinical isolate 309/08 after 18 hrs by twofold serial agar dilution technique; assay type: functional; details: clinical isolate 309/08, 18 h; in short: as §1
# [21] = tested on: Staphylococcus epidermidis; experiment: Antibacterial activity against methicillin-resistant Staphylococcus epidermidis clinical isolate 341/09 after 18 hrs by twofold serial agar dilution technique; assay type: functional; details: clinical isolate 341/09, 18 h; in short: as §1
# [22] = tested on: Staphylococcus epidermidis; experiment: Antibacterial activity against Staphylococcus epidermidis ATCC 12228 at 400 ug/disc after 18 hrs by disc diffusion method; assay type: functional; details: ATCC 12228, 18 h, read-out: DIZ; in short: as §3
# [23] = tested on: Staphylococcus aureus; experiment: Antibacterial activity against Staphylococcus aureus ATCC 25923 at 400 ug/disc after 18 hrs by disc diffusion method; assay type: functional; details: ATCC 25923, 18 h, read-out: DIZ; in short: as §3
# [24] = tested on: Staphylococcus aureus; experiment: Antibacterial activity against methicillin-susceptible Staphylococcus aureus clinical isolate 372/09 after 18 hrs by twofold serial agar dilution technique; assay type: functional; details: clinical isolate 372/09, 18 h; in short: as §1
# [25] = tested on: Staphylococcus aureus; experiment: Antibacterial activity against methicillin-resistant Staphylococcus aureus clinical isolate 307/08 after 18 hrs by twofold serial agar dilution technique; assay type: functional; details: clinical isolate 307/08, 18 h; in short: as §1
# [26] = tested on: Staphylococcus aureus; experiment: Antibacterial activity against Staphylococcus aureus ATCC 25923 after 18 hrs by twofold serial agar dilution technique; assay type: functional; details: ATCC 25923, 18 h
# In short: (§4)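 Twofold serial agar dilution on Mueller–Hinton II agar, following CLSI guidelines. Compounds were dissolved in methanol or DMSO and tested at final agar concentrations of 3.125–400 µg/mL. Final inoculum was 10^4 CFU/mL.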
# [27] = tested on: Staphylococcus aureus; experiment: Antibacterial activity against methicillin-susceptible Staphylococcus aureus clinical isolate 338/08 after 18 hrs by twofold serial agar dilution technique; assay type: functional; details: clinical isolate 338/08, 18 h; in short: as §1
# [28] = tested on: Escherichia coli; experiment: Antibacterial activity against Escherichia coli ATCC 10538 at 400 ug/disc after 18 hrs by disc diffusion method; assay type: functional, organism-based; in short: as §3
# [29] = tested on: Bacillus cereus; experiment: Antibacterial activity against Bacillus cereus ATCC 11778 after 18 hrs by twofold serial agar dilution technique; assay type: functional; details: ATCC 11778, 18 h
# [30] = tested on: Bacillus cereus; experiment: Antibacterial activity against Bacillus cereus ATCC 11778 at 400 ug/disc after 18 hrs by disc diffusion method; assay type: functional; details: ATCC 11778, 18 h, read-out: DIZ; in short: as §3
# [31] = tested on: Staphylococcus aureus; experiment: Antibacterial activity against Staphylococcus aureus NCTC 4163 after 18 hrs by twofold serial agar dilution technique; assay type: functional; details: NCTC 4163, 18 h; in short: as §4
# [32] = tested on: Pseudomonas aeruginosa; experiment: Antibacterial activity against Pseudomonas aeruginosa NCTC 6749 at 400 ug/disc after 18 hrs by disc diffusion method; assay type: functional, organism-based; in short: as §3
# [33] = tested on: Staphylococcus epidermidis; experiment: Antibacterial activity against methicillin-resistant Staphylococcus epidermidis clinical isolate 317/08 after 18 hrs by twofold serial agar dilution technique; assay type: functional; details: clinical isolate 317/08, 18 h; in short: as §1
# [34] = tested on: Micrococcus luteus; experiment: Antibacterial activity against Micrococcus luteus ATCC 10240 after 18 hrs by twofold serial agar dilution technique; assay type: functional; details: ATCC 10240, 18 h
# [35] = tested on: Staphylococcus epidermidis; experiment: Antibacterial activity against methicillin-resistant Staphylococcus epidermidis clinical isolate 318/08 after 18 hrs by twofold serial agar dilution technique; assay type: functional; details: clinical isolate 318/08, 18 h; in short: as §1
# [36] = tested on: Bordetella bronchiseptica; experiment: Antibacterial activity against Bordetella bronchiseptica ATCC 4617 at 400 ug/disc after 18 hrs by disc diffusion method; assay type: functional, organism-based; in short: as §3
SMILES,MIC [2] [µg/mL],diameter of the inhibition zone (DIZ) [3],MIC [4] [µg/mL],MIC [6] [µg/mL],diameter of the inhibition zone (DIZ) [7],MIC [8] [µg/mL],MIC [9] [µg/mL],zone of inhibition at 400 µg/disc [10] [mm],MIC [11] [µg/mL],MIC [12] [µg/mL],MIC [13] [µg/mL],diameter of the inhibition zone (DIZ) [16],MIC [17] [µg/mL],MIC [18] [µg/mL],MIC [20] [µg/mL],zone of inhibition at 400 µg/disc [22] [mm],zone of inhibition at 400 µg/disc [23] [mm],MIC [24] [µg/mL],MIC [25] [µg/mL],MIC [26] [µg/mL],other results
Fc1ccc(NC(=S)Nc2nc[nH]n2)cc1,50,inactive,50,50,inactive,6.25,50,23,400,50,50,inactive,100,50,50,16,18,50,50,50,EC50 [1]: > 100 µM; MIC [5]: 50 µg/mL; MIC [14]: 50 µg/mL; zone of inhibition at 400 µg/disc [15]: 11 mm; MIC [19]: 50 µg/mL; MIC [21]: 100 µg/mL; MIC [27]: 50 µg/mL; diameter of the inhibition zone (DIZ) [28]: inactive; MIC [29]: 6.25 µg/mL; zone of inhibition at 400 µg/disc [30]: 16 mm; MIC [31]: 50 µg/mL; diameter of the inhibition zone (DIZ) [32]: inactive; MIC [33]: 50 µg/mL; MIC [34]: 6.25 µg/mL; MIC [35]: 50 µg/mL; diameter of the inhibition zone (DIZ) [36]: inactive
S=C(Nc1ccc(Cl)cc1)Nc1nc[nH]n1,25,inactive,25,25,inactive,25,50,30,200,25,50,inactive,25,25,25,20,23,25,25,25,EC50 [1]: > 47 µM; MIC [5]: 25 µg/mL; MIC [14]: 25 µg/mL; zone of inhibition at 400 µg/disc [15]: 23 mm; MIC [19]: 12.5 µg/mL; MIC [21]: 12.5 µg/mL; MIC [27]: 25 µg/mL; diameter of the inhibition zone (DIZ) [28]: inactive; MIC [29]: 12.5 µg/mL; zone of inhibition at 400 µg/disc [30]: 16 mm; MIC [31]: 25 µg/mL; diameter of the inhibition zone (DIZ) [32]: inactive; MIC [33]: 25 µg/mL; MIC [34]: 25 µg/mL; MIC [35]: 25 µg/mL; diameter of the inhibition zone (DIZ) [36]: inactive
Fc1cccc(NC(=S)Nc2nc[nH]n2)c1,25,inactive,12.5,12.5,inactive,50,25,40,400,12.5,12.5,inactive,25,25,12.5,22,34,25,12.5,50,zone of inhibition at 400 µg/disc [15]: 16 mm; MIC [27]: 24 µg/mL; diameter of the inhibition zone (DIZ) [28]: inactive; MIC [29]: 50 µg/mL; zone of inhibition at 400 µg/disc [30]: 14 mm; MIC [31]: 50 µg/mL; diameter of the inhibition zone (DIZ) [32]: inactive; MIC [34]: 50 µg/mL; diameter of the inhibition zone (DIZ) [36]: inactive
Fc1ccccc1NC(=S)Nc1nc[nH]n1,> 400,inactive,> 400,> 400,inactive,100,> 400,38,400,> 400,> 400,inactive,> 400,> 400,> 400,11,19,> 400,> 400,200,diameter of the inhibition zone (DIZ) [15]: inactive; MIC [27]: > 400 µg/mL; diameter of the inhibition zone (DIZ) [28]: inactive; MIC [29]: 100 µg/mL; zone of inhibition at 400 µg/disc [30]: 11 mm; MIC [31]: 200 µg/mL; diameter of the inhibition zone (DIZ) [32]: inactive; MIC [34]: 100 µg/mL; diameter of the inhibition zone (DIZ) [36]: inactive
